From ChEMBL document CHEMBL1142646, “Tetrahydroisoquinoline 1-carboxamides as growth hormone secretagogues” (Bioorg Med Chem Lett, 2005)

Tests used:
[1] = target: T1, Growth hormone secretagogue receptor type 1 (Homo sapiens, UniProt Q92847); assay: In vitro effective concentration against human growth hormone secretagogues; format: functional
Procedure, shortened: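 Cell-based FLIPR functional assay in H4 glioma cells in which expression of the endogenous human GHS receptor is enhanced by RAGE-activation. Agonism is read as intracellular calcium mobilization with a calcium-sensitive fluorescent probe, and EC50 is derived from the response.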

[2] = target: T1, Growth hormone secretagogue receptor type 1; assay: Maximum intrinsic activity against human growth hormone secretagogues at a concentration of 10 uM; format: functional
Rattus norvegicus [3] = assay: Percent of plasma growth hormone increase at an IV dose of 5.23 lmol/kg; format: functional
Procedure, shortened: (§1)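 Anesthetized rats (treatment stabilizes baseline plasma GH near 60 ng/mL) were given drug or vehicle (10% ethanol, 0.09% saline V/V) IV at 10 mL/kg, five rats per group. Blood was drawn from the abdominal aorta 15 min later for plasma GH. The result is expressed as % increase over the vehicle group, or as rats exceeding a 100% increase.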

Rattus norvegicus [4] = organism: Rattus norvegicus; assay: Number of rats with greater than 100% growth hormone increase over the control group, there are five rats in both control and compound treated groups; format: functional; procedure, shortened: as §1
[5] = target: T1, Growth hormone secretagogue receptor type 1; assay: In vivo effective concentration against human growth hormone secretagogues; format: functional, organism-based, Rattus norvegicus
Rattus norvegicus [6] = organism: Rattus norvegicus; assay: Number of rats with greater than 100% GH increase over the controlgroup, there are five rats in both control and compound treated groups.; format: functional; procedure, shortened: as §1
[7] = target: T1, Growth hormone secretagogue receptor type 1; assay: In vitro effective concentration against human growth hormone secretagogues

T1 sequence (Q92847 whole entry): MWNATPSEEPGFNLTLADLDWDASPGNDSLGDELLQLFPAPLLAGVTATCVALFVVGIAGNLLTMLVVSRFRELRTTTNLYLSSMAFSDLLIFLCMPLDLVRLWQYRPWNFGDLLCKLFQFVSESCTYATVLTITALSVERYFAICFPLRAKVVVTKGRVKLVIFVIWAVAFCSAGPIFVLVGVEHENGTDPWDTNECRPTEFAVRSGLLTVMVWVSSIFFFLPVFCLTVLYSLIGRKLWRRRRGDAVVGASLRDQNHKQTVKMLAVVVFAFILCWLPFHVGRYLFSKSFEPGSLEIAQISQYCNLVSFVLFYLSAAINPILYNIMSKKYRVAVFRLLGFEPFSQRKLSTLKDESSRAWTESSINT

Row | SMILES | EC50 [1] [nM] | other results
1 | CC(=O)NC(C(=O)N1CCc2cc(OCc3ccccc3)ccc2C1C(=O)NCCN(C(C)C)C(C)C)c1ccccc1 (configuration not stated) | 19.7 | 
2 | CC(C)N(CCNC(=O)C1c2ccc(OCc3ccccc3)cc2CCN1C(=O)C(CO)c1ccccc1)C(C)C (configuration not stated) | 5.6 | 
3 | CC(C)N(C)CCNC(=O)C1c2ccc(OCc3ccccc3)cc2CCN1C(=O)OC(C)(C)C (configuration not stated) | 41 | 
4 | CC(C)N(CCNC(=O)C1c2ccc(OCc3ccccc3)cc2CCN1C(=O)OC(C)(C)C#N)C(C)C (configuration not stated) | 9.8 | 
5 | CC(C)N(CCNC(=O)C1c2ccc(OCc3ccccc3)cc2CCN1C(=O)Cc1ccccc1F)C(C)C (configuration not stated) | 43 | 
6 | CC(C)N(CCNC(=O)C1c2ccc(OCc3ccccc3)cc2CCN1C(=O)C(C)(C)C)C(C)C (configuration not stated) |  | Activity [2]: 50%
7 | CC(=O)N1CCc2cc(OCc3ccccc3)ccc2C1C(=O)NCCN(C(C)C)C(C)C (configuration not stated) | 257 | 
8 | CC(C)N(CCNC(=O)C1c2ccc(OCc3ccccc3)cc2CCN1C(=O)c1ccccc1F)C(C)C (configuration not stated) | 17.8 | 
9 | CC(C)N(CCNC(=O)C1c2ccc(OCc3ccccc3)cc2CCN1C(=O)OCc1ccccc1)C(C)C (configuration not stated) | 27 | 
10 | CC(C)NCCNC(=O)C1c2ccc(OCc3ccccc3)cc2CCN1C(=O)OC(C)(C)C (configuration not stated) | 219 | 
11 | CC(C)N(CCNC(=O)C1c2ccc(OCc3ccccc3)cc2CCN1C(=O)c1ccccc1)C(C)C (configuration not stated) | 7.6 | 
12 | CC(C)N(CCNC(=O)C1c2ccc(OCc3ccccc3)cc2CCN1C(=O)OC(C)(C)C)C(C)C (configuration not stated) | 11.7 | 
13 | CC(C)N(CCNC(=O)C1c2ccc(OCc3ccccc3)cc2CCN1C(=O)Cc1ccccc1)C(C)C (configuration not stated) | 9 | 
14 | CC(C)N(CCNC(=O)C1c2ccc(Oc3ccccc3)cc2CCN1C(=O)OC(C)(C)C)C(C)C (single isomer, unassigned; form 1) | 7.6 | 
15 | CC(=O)c1ccccc1C(=O)N1CCc2cc(OCc3ccccc3)ccc2C1C(=O)NCCN(C(C)C)C(C)C (configuration not stated) | 7.3 | 
16 | CC(C)N(CCNC(=O)C1c2ccc(OCc3ccccc3)cc2CCN1C(=O)CCCc1ccccc1)C(C)C (configuration not stated) | 13.1 | 
17 | CC(C)N(CCNC(=O)C1c2ccc(OCc3ccccc3)cc2CCN1S(=O)(=O)c1ccccc1)C(C)C (configuration not stated) | 21 | 
18 | CCCCS(=O)(=O)N1CCc2cc(OCc3ccccc3)ccc2C1C(=O)NCCN(C(C)C)C(C)C (configuration not stated) |  | Activity [2]: 50%
19 | CC(=O)Nc1cccc(Oc2ccc3c(c2)CCN(C(=O)OC(C)(C)C)C3C(=O)NCCN(C(C)C)C(C)C)c1 (configuration not stated) | 12 | 

Row | SMILES | EC50 [1] [nM] | other results
20 | CC(C)(N)CNC(=O)C1c2ccc(OCc3ccccc3)cc2CCN1C(=O)OC(C)(C)C (configuration not stated) |  | Activity [2]: 47%
21 | CC(=O)C(C(=O)N1CCc2cc(OCc3ccccc3)ccc2C1C(=O)NCCN(C(C)C)C(C)C)c1ccccc1 (configuration not stated) | 9.2 | 
22 | CC(C)N(CCNC(=O)C1c2ccc(OCc3ccccc3)cc2CCN1C(=O)NC(C)(C)C)C(C)C (configuration not stated) | 14.4 | 
23 | CC(C)N(CCNC(=O)C1c2ccc(OCc3ccccc3)cc2CCN1C(=O)CCc1ccccc1)C(C)C (configuration not stated) | 26.7 | 
24 | CCN(CC)CCNC(=O)C1c2ccc(OCc3ccccc3)cc2CCN1C(=O)OC(C)(C)C (configuration not stated) | 19.6 | 
25 | CCOc1ccccc1C(=O)N1CCc2cc(OCc3ccccc3)ccc2C1C(=O)NCCN(C(C)C)C(C)C (configuration not stated) |  | Activity [2]: 30%
26 | CC(C)N(CCNC(=O)C1c2ccc(OCc3ccccc3)cc2CCN1C(=O)Oc1ccccc1)C(C)C (configuration not stated) |  | Activity [2]: < 5%
27 | CC(C)N(CCNC(=O)C1c2ccc(OCc3ccccc3)cc2CCN1C(=O)Nc1ccccc1)C(C)C (configuration not stated) |  | Activity [2]: 43%
28 | CC(C)(CN)CNC(=O)C1c2ccc(OCc3ccccc3)cc2CCN1C(=O)OC(C)(C)C (configuration not stated) | 257 | 
29 | CN(C)CCNC(=O)C1c2ccc(OCc3ccccc3)cc2CCN1C(=O)OC(C)(C)C (configuration not stated) |  | Activity [2]: 46%
30 | CC(C)N(CCNC(=O)C1c2ccc(OCc3ccccc3)cc2CCN1S(=O)(=O)Cc1ccccc1)C(C)C (configuration not stated) | 7.3 | 
31 | CC(C)N(CCNC(=O)C1c2ccc(OCc3ccccc3)cc2CCN1C(=O)C(O)c1ccccc1)C(C)C (configuration not stated) | 39 | 
32 | COc1cccc(CC(=O)N2CCc3cc(OCc4ccccc4)ccc3C2C(=O)NCCN(C(C)C)C(C)C)c1 (configuration not stated) | 6.4 | 
33 | CC(C)N(CCNC(=O)C1c2ccc(OCc3ccccc3)cc2CCN1S(=O)(=O)N(C)C)C(C)C (configuration not stated) | 21 | 
34 | COc1ccc(CC(=O)N2CCc3cc(OCc4ccccc4)ccc3C2C(=O)NCCN(C(C)C)C(C)C)cc1 (configuration not stated) | 45 | 
35 | CC(C)N(CCNC(=O)C1c2ccc(OCc3ccccc3)cc2CCN1C(=O)N(C)C)C(C)C (configuration not stated) | 190 | 
36 | CC(C)N(CCNC(=O)C1c2ccc(OCc3ccccc3)cc2CCN1C(=O)CC(C)(C)C)C(C)C (configuration not stated) | 20.9 | 
37 | CC(C)N(CCNC(=O)C1c2ccc(OCc3ccccc3)cc2CCN1S(C)(=O)=O)C(C)C (configuration not stated) |  | Activity [2]: 47%

More lines, in order of falling EC50 [1], values ahead:

Row | EC50 [1] [nM] | SMILES | other results
38 | 4.9 | CC(C)N(CCNC(=O)C1c2ccc(OCc3ccccc3)cc2CCN1C(=O)OC1CCCCC1)C(C)C (configuration not stated) | 
39 | 4.3 | CC(C)N(CCNC(=O)C1c2ccc(Oc3cccc(F)c3)cc2CCN1C(=O)OC(C)(C)C)C(C)C (configuration not stated) | 
40 | 3.4 | CCCOC(=O)N1CCc2cc(OCc3ccccc3)ccc2C1C(=O)NCCN(C(C)C)C(C)C (configuration not stated) | 
41 | 3.4 | CC(C(=O)N1CCc2cc(OCc3ccccc3)ccc2C1C(=O)NCCN(C(C)C)C(C)C)c1ccccc1 (configuration not stated) | 
42 | 2.4 | CSc1ccc(Oc2ccc3c(c2)CCN(C(=O)OC(C)(C)C)C3C(=O)NCCN(C(C)C)C(C)C)cc1 (configuration not stated) | 
43 | 2.3 | CC(C)N(CCNC(=O)C1c2ccc(Oc3ccc(C(F)(F)F)cc3)cc2CCN1C(=O)OC(C)(C)C)C(C)C (configuration not stated) | 
44 | 2.1 | COc1ccccc1CC(=O)N1CCc2cc(OCc3ccccc3)ccc2C1C(=O)NCCN(C(C)C)C(C)C (configuration not stated) | 
45 | 2 | CC(=O)C(C)(C)OC(=O)N1CCc2cc(OCc3ccccc3)ccc2C1C(=O)NCCN(C(C)C)C(C)C (configuration not stated) | Increases (Rattus norvegicus [3]): 666%; Responder (Rattus norvegicus [6]): 5 rats; EC50 [7]: 2 nM
46 | 1.5 | CC(C)N(CCNC(=O)C1c2ccc(Oc3cccc(C(F)(F)F)c3)cc2CCN1C(=O)OC(C)(C)C)C(C)C (configuration not stated) | 
47 | 1.5 | COC(=O)C(C)(C)OC(=O)N1CCc2cc(OCc3ccccc3)ccc2C1C(=O)NCCN(C(C)C)C(C)C (configuration not stated) | Increase (Rattus norvegicus [3]): 746%; Responder (Rattus norvegicus [6]): 5 rats; EC50 [7]: 1.5 nM
48 | 1.4 | CC(C)N(CCNC(=O)C1c2ccc(Oc3ccc(C=O)cc3)cc2CCN1C(=O)OC(C)(C)C)C(C)C (configuration not stated) | 
49 | 0.85 | CC(C)N(CCNC(=O)C1c2ccc(OCc3ccccc3)cc2CCN1C(=O)OC(C)(C)C(=O)N(C)C)C(C)C (configuration not stated) | 
50 | 0.73 | CC(C)N(CCNC(=O)C1c2ccc(Oc3ccc(Cl)cc3)cc2CCN1C(=O)OC(C)(C)C)C(C)C (configuration not stated) | 
51 | 0.66 | CC(C)N(CCNC(=O)C1c2ccc(Oc3cccc([N+](=O)[O-])c3)cc2CCN1C(=O)OC(C)(C)C)C(C)C (configuration not stated) | 
52 | 0.49 | COc1ccc(Oc2ccc3c(c2)CCN(C(=O)OC(C)(C)C)C3C(=O)NCCN(C(C)C)C(C)C)cc1 (configuration not stated) | Increase (Rattus norvegicus [3]): 172%; Responder (Rattus norvegicus [6]): 4 rats; EC50 [7]: 0.49 nM
53 | 0.49 | CC(C)N(CCNC(=O)C1c2ccc(Oc3ccccc3)cc2CCN1C(=O)OC(C)(C)C)C(C)C (stereo in doubt; 12a) | 
54 | 0.46 | CC(C)N(CCNC(=O)C1c2ccc(Oc3ccccc3)cc2CCN1C(=O)OC(C)(C)C)C(C)C (single isomer, unassigned; form 2) | Increase (Rattus norvegicus [3]): 1283%; Responder (Rattus norvegicus [4]): 5 rats; EC50 [5]: 0.46 nM
55 | 0.46 | COc1cccc(Oc2ccc3c(c2)CCN(C(=O)OC(C)(C)C)C3C(=O)NCCN(C(C)C)C(C)C)c1 (configuration not stated) | 
